Results as given in article PMC5160999 (ChemMedChem, 2016).
≈ marks a conversion by molar mass, not a printed value. Where two headings read alike, the source gives them in different places.

Key:
EcFPPS = EcFPPS (Escherichia coli, UniProt P22939); assay: EcFPPS inhibition, phosphate release assay; assay type: biochemical, E. coli
Summary of the method: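 Purified recombinant FPPS (25 ng) preincubated with test compound for 10 min at room temperature in pH 7.0 buffer (10 mm HEPES, 150 mm NaCl, 5 mm MgCl2). Compound diluted from 1 mm to 1 nm. Reaction started with 50 μm GPP, 50 μm IPP, purine nucleoside phosphorylase, inorganic phosphatase and ~600 μm MESG.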

PaFPPS = PaFPPS (Pseudomonas aeruginosa, UniProt Q9HWY4); assay: PaFPPS inhibition, phosphate release assay; assay type: biochemical
Summary of the method: (§1)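 Purified enzyme (25 ng) preincubated with inhibitor for 10 min at room temperature in pH 7.0 buffer (10 mM HEPES, 150 mM NaCl, 5 mM MgCl2). Inhibitor stocks were 10 mM in DMSO or basic water, serially diluted from 1 mM to 1 nM. Reaction mix: 50 μM GPP, 50 μM IPP, purine nucleoside phosphorylase, inorganic phosphatase, ~600 μM MESG.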

TbFPPS = TbFPPS (Trypanosoma brucei, UniProt Q86C09); assay: TbFPPS inhibition, phosphate release assay; assay type: biochemical
Summary of the method: as §1

HsFPPS = biological target: T1, HsFPPS (Homo sapiens, UniProt P14324); assay: HsFPPS inhibition, phosphate release assay; assay type: biochemical, H. sapiens
T1 sequence (P14324 1-419): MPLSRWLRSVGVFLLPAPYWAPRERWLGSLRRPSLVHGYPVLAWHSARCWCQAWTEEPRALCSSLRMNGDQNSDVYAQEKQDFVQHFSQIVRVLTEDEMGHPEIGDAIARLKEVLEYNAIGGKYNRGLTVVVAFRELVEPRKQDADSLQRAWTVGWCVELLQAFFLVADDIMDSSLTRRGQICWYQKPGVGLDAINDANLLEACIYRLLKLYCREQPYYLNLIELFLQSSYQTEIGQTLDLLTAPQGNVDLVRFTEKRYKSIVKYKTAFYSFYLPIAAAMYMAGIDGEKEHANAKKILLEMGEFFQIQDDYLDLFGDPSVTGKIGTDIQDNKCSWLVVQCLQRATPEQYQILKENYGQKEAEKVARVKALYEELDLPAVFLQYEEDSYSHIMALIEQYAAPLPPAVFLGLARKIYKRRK

SmFPPS = SmFPPS (Schistosoma mansoni, UniProt G4VEL6); assay: SmFPPS inhibition, phosphate release assay; assay type: biochemical
Summary of the method: as §1

[1] = biological target: T2, human geranylgeranyl diphosphate synthase (HsGGPPS) (Homo sapiens, UniProt O95749); assay: HsGGPPS inhibition; assay type: biochemical
T2 sequence (O95749 1-300): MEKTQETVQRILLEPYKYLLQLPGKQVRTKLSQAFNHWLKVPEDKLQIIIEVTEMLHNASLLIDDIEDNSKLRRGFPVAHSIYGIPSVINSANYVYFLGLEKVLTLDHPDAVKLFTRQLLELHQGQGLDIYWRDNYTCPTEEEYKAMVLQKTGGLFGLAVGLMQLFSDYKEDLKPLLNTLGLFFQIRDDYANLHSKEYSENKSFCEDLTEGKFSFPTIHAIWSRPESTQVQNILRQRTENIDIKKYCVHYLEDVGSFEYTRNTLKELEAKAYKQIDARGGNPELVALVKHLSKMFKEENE

[2] = system: S. aureus (Newman strain); assay: S. aureus growth inhibition assay; assay type: cell-based; conditions: Staphylococcus aureus, read-out: IC50 S. aureus
Summary of the method: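 S. aureus Newman grown overnight in tryptic soy broth, then diluted 1000-fold in fresh medium. Test compound dosed as a 3-fold series from 1 mm to 46 nm. Incubated at 37°C, 200 RPM, overnight; growth read as OD600.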

B. subtilis = B. subtilis growth inhibition assay; assay type: cell-based; conditions: Bacillus subtilis, read-out: IC50 B. subtilis
Summary of the method: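 B. subtilis ATCC 6051 grown overnight in LB and diluted 1000-fold in fresh LB. Test compound added as a 3-fold series from 1 mm to 46 nm. Incubated overnight at 37°C with shaking at 200 RPM; inhibition read from OD600.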

M. smegmatis = M. smegmatis growth inhibition; assay type: cell-based, Mycobacterium smegmatis
E. coli [3] = assay: E. coli growth inhibition assay; assay type: cell-based; conditions: Escherichia coli
Summary of the method: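 E. coli K-12 or BL21(DE3). Overnight starter culture diluted 1000-fold and grown to OD600 ~0.3, then diluted 500-fold into LB. Test compound added as a 3-fold series from 1 mm to 46 nm. Incubated 12 h at 37°C with shaking at 200 RPM; growth read as A600. IC50 by nonlinear regression. Rescue arm: farnesol 200 μm in the medium. Duplicate experiments, mean±SD.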

A. baumannii [4] = assay: A. baumannii growth inhibition assay; assay type: cell-based; conditions: Acinetobacter baumannii
Summary of the method: (§2)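 Strains: A. baumannii ATCC 19606, K. pneumoniae ATCC 27736 and P. aeruginosa PA01, grown overnight in cation-adjusted Mueller-Hinton broth. Cultures diluted 1000-fold in fresh broth, with test compound as a 3-fold series from 1 mm to 46 nm. Incubated overnight at 37°C, 200 RPM; OD600 read. Rescue arm: farnesol 200 μm in the medium. Duplicate experiments, mean±SD.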

K. pneumoniae [5] = assay: K. pneumoniae growth inhibition assay; assay type: cell-based; conditions: Klebsiella pneumoniae
Summary of the method: as §2

P. aeruginosa (PA01) = assay: P. aeruginosa growth inhibition assay; assay type: cell-based; conditions: Pseudomonas aeruginosa
Summary of the method: as §2

HEK293 = HEK293 toxicity assay; assay type: cell-based; conditions: Homo sapiens, HEK293, read-out: IC50 HEK293
E. coli [6] = assay: Synergy/antagonism two-drug combination assay, E. coli; assay type: cell-based
A. baumannii [7] = assay: Synergy/antagonism two-drug combination assay, A. baumannii; assay type: cell-based
K. pneumoniae [8] = assay: Synergy/antagonism two-drug combination assay, K. pneumoniae; assay type: cell-based
P. aeruginosa = assay: Synergy/antagonism two-drug combination assay, P. aeruginosa; assay type: cell-based
[9] = system: E. coli BL21(DE3) with PaFPPS overexpression; assay: Growth inhibition of E. coli overexpressing PaFPPS; assay type: cell-based; conditions: Escherichia coli
[10] = system: E. coli, P. aeruginosa, K. pneumoniae and A. baumannii; assay: Growth inhibition, four Gram-negative bacteria taken together; assay type: cell-based; conditions: read-out: IC50, activity against all four Gram-negatives
[11] = system: E. coli, A. baumannii, K. pneumoniae and P. aeruginosa; assay: Synergy of 11 with fosmidomycin, mean over four Gram-negative bacteria; assay type: cell-based
[12] = E. coli, combination of 11 with fosmidomycin
[13] = A. baumannii, combination of 11 with fosmidomycin
[14] = K. pneumoniae, combination of 11 with fosmidomycin
[15] = P. aeruginosa, combination of 11 with fosmidomycin

Chain of EcFPPS (P22939 whole entry): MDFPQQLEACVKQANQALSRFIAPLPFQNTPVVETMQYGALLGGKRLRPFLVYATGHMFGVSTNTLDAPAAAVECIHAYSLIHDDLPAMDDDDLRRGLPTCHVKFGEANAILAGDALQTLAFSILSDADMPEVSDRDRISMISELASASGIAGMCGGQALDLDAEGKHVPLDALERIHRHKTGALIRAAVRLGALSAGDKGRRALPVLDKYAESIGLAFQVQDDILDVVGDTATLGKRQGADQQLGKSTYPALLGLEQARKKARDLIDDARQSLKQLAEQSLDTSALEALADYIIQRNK

O=P([O-])(O)C(C[n+]1ccn(CCCc2ccc(F)c(F)c2)c1)P(=O)(O)O (stereo not shown) [compound 11, Hydrogen (2-(3-(3-(3,4-difluorophenyl)propyl)-1H-imidazol-3-ium-1-yl)-1-phosphonoethyl) phosphonate]
IC50 (EcFPPS): 0.12 ± 0.025 µM | IC50 (PaFPPS): 0.32 ± 0.068 µM | IC50 (TbFPPS): 0.12 ± 0.026 µM | IC50 (HsFPPS): 0.065 ± 0.012 µM | IC50 (SmFPPS): 0.57 ± 0.11 µM | IC50 [1]: 0.39 ± 0.073 µM | IC50 [2]: > 100 mg/L | IC50 (B. subtilis): 39 ± 13 mg/L (≈ 95.1 µM) | IC50 (M. smegmatis; Mycolicibacterium smegmatis, read-out: IC50 M. smegmatis, cell growth inhibition): ~7 mg/L (≈ 17.1 µM) | IC50 M. smegmatis (M. smegmatis; cell growth inhibition): 6.8 ± 3.0 mg/L (≈ 16.6 µM) | IC50 (E. coli [3]; read-out: IC50 E. coli): 2.1 ± 0.57 mg/L (≈ 5.12 µM) | IC50 (E. coli [3]; read-out: IC50 with RA): 19 ± 4.1 mg/L (≈ 46.3 µM) | IC50 (E. coli [3]; read-out: IC50 without RA): 2.1 ± 0.57 mg/L (≈ 5.12 µM) | IC50 (A. baumannii [4]; read-out: IC50 A. baumannii): 2.8 ± 0.7 mg/L (≈ 6.83 µM) | IC50 (A. baumannii [4]; read-out: IC50 with RA): 18 ± 4.9 mg/L (≈ 43.9 µM) | IC50 (A. baumannii [4]; read-out: IC50 without RA): 2.8 ± 0.7 mg/L (≈ 6.83 µM) | IC50 (K. pneumoniae [5]; read-out: IC50 K. pneumoniae): 2.3 ± 0.49 mg/L (≈ 5.61 µM) | IC50 (K. pneumoniae [5]; read-out: IC50 with RA): 13 ± 1.8 mg/L (≈ 31.7 µM) | IC50 (K. pneumoniae [5]; read-out: IC50 without RA): 2.3 ± 0.49 mg/L (≈ 5.61 µM) | IC50 (P. aeruginosa (PA01); read-out: IC50 P. aeruginosa): 3.5 ± 0.78 mg/L (≈ 8.53 µM) | IC50 (P. aeruginosa (PA01); read-out: IC50 with RA): 23 ± 7.8 mg/L (≈ 56.1 µM) | IC50 (P. aeruginosa (PA01); read-out: IC50 without RA): 3.5 ± 0.78 mg/L (≈ 8.53 µM) | IC50 (HEK293): 27 ± 4 mg/L (≈ 65.8 µM) | FICI (E. coli [6]; E. coli cell growth, combination of 32 and 11): 0.31 ± 0.099 | FIC (E. coli [6]; [12]): 0.24 ± 0.023 | FIC Index (E. coli [6]; [12]): 0.39 ± 0.15 | MIC (E. coli [6]; Escherichia coli): 6 mg/L | FIC (A. baumannii [7]; [13]): 0.37 ± 0.17 | FIC Index (A. baumannii [7]; [13]): 0.64 ± 0.23 | MIC (A. baumannii [7]; Acinetobacter baumannii): 6 mg/L | FIC (K. pneumoniae [8]; [14]): 0.097 ± 0.012 | FIC Index (K. pneumoniae [8]; [14]): 0.22 ± 0.026 | MIC (K. pneumoniae [8]; Klebsiella pneumoniae): 6 mg/L | FIC (P. aeruginosa; [15]): 0.27 ± 0.057 | FIC Index (P. aeruginosa; [15]): 0.44 ± 0.12 | MIC (P. aeruginosa; Pseudomonas aeruginosa): 10 mg/L | IC50 ([9]; BL21-DE3, read-out: IC50 with RA): 19 ± 2.4 mg/L (≈ 46.3 µM) | IC50 ([9]; BL21-DE3, read-out: IC50 without RA): 1.6 ± 0.35 mg/L (≈ 3.9 µM) | IC50 [10]: 1 to 4 mg/L (≈ 2.44 to 9.75 µM) | mean FICI [11]: 0.42 ± 0.17
